# Measured values reported in ChEMBL document CHEMBL4811271, “Computer-aided design of 1,4-naphthoquinone-based inhibitors targeting cruzain and rhodesain cysteine proteases” (Bioorg Med Chem, 2021).
# The source made the active and inactive calls. The rule behind the calls is not given here.
# How the values were obtained:
# [1] = target: Cruzipain (Trypanosoma cruzi) (UniProt P25779); assay: Inhibition of recombinant Trypanosoma cruzi cruzain at 100 uM using Z-FR-AMC as substrate preincubated for 10 mins followed by substrate addition measured for 5 mins by fluorimetric analysis relative to control
# Outline: (§1)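 Recombinant enzyme (cruzain expressed in-house; rhodesain donated) at 0.5 nM in 0.1 M sodium acetate pH 5.5 with 1 mM DTT and 0.01% Triton X-100. Compound pre-incubated with enzyme 10 min, then 2.5 µM Z-FR-AMC added. Fluorescence followed 5 min. Activity taken from initial rates against DMSO control, E64 as positive control. Screen at 100 µM. IC50 from ≥8 concentrations by nonlinear regression. Two independent experiments in triplicate.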
# [2] = target: Rhodesain (Trypanosoma brucei rhodesiense) (UniProt Q95PM0); assay: Inhibition of recombinant Trypanosoma brucei rhodesain at 100 uM using Z-FR-AMC as substrate preincubated for 10 mins followed by substrate addition measured for 5 mins by fluorimetric analysis relative to control; outline: as §1
# Cruzipain = Cruzipain (Trypanosoma cruzi, UniProt P25779); assay: Inhibition of recombinant Trypanosoma cruzi cruzain using Z-FR-AMC as substrate preincubated for 10 mins followed by substrate addition measured for 5 mins by fluorimetric analysis relative to control; outline: as §1
# Rhodesain [3] = target: T1, Rhodesain (Trypanosoma brucei rhodesiense, UniProt Q95PM0); assay: Inhibition of recombinant Trypanosoma brucei rhodesain using Z-FR-AMC as substrate preincubated for 10 mins followed by substrate addition measured for 5 mins by fluorimetric analysis relative to control
# Outline: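 Recombinant rhodesain (0.5 nM) in 0.1 M sodium acetate pH 5.5 with 1 mM DTT and 0.01% Triton X-100, pre-incubated with compound for 10 min before adding 2.5 µM Z-FR-AMC. Fluorescence monitored 5 min. Initial rates compared with DMSO control. Screen at 100 µM; IC50 determined for compounds above 70% inhibition, from at least 8 concentrations, two independent experiments in triplicate.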
# [4] = target: Rhodesain (Trypanosoma brucei rhodesiense) (UniProt Q95PM0); assay: Inhibition of recombinant Trypanosoma brucei rhodesain at 0.1 uM using Z-FR-AMC as substrate by fluorimetric analysis relative to control
# [5] = target: Rhodesain (Trypanosoma brucei rhodesiense) (UniProt Q95PM0); assay: Inhibition of recombinant Trypanosoma brucei rhodesain at 0.1 uM using Z-FR-AMC as substrate preincubated for 10 mins followed by substrate addition by fluorimetric analysis relative to control
# [6] = target: Rhodesain (Trypanosoma brucei rhodesiense) (UniProt Q95PM0); assay: Reversible inhibition of recombinant Trypanosoma brucei rhodesain using Z-FR-AMC as substrate measured for 30 mins by fluorimetric analysis
# Outline: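 Rhodesain at 100-fold final assay concentration incubated 30 min with compound at 10-fold its IC50. The mixture was then diluted 100-fold into buffer with 2.5 µM Z-FR-AMC, giving standard enzyme level and 0.1× IC50. AMC release was monitored continuously for 30 min and compared with vehicle control. E-64 served as irreversible reference.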
# [7] = target: Rhodesain (Trypanosoma brucei rhodesiense) (UniProt Q95PM0); assay: Inhibition of recombinant Trypanosoma brucei rhodesain at 100 uM using Z-FR-AMC as substrate by fluorimetric analysis relative to control; outline: as §1
# [8] = target: Rhodesain (Trypanosoma brucei rhodesiense) (UniProt Q95PM0); assay: Inhibition of recombinant Trypanosoma brucei rhodesain at 100 uM using Z-FR-AMC as substrate by fluorimetric analysis; details: TDE = time-dependent effect; outline: as §1
# Rhodesain [9] = target: T1, Rhodesain; assay: Inhibition of recombinant Trypanosoma brucei rhodesain using Z-FR-AMC as substrate by fluorimetric analysis relative to control
# Outline: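 Rhodesain (recombinant, gift) 0.5 nM in 0.1 M sodium acetate pH 5.5 with 1 mM DTT and 0.01% Triton X-100. Z-FR-AMC substrate 2.5 µM, read by fluorescence over 5 min. Activity from initial rates versus DMSO control, with E64 as positive control. Two independent experiments in triplicate. IC50 from at least 8 concentrations by nonlinear regression.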
# Vero = assay: Cytotoxicity against African green monkey Vero cells measured after 24 hrs; assay type: functional; details: Chlorocebus sabaeus
# Trypanosoma cruzi = assay: Antitrypanosomal activity against Trypanosoma cruzi Dm28c assessed as live parasite count measured after 72 hrs by optical microscopy; assay type: functional; details: read-out: LD50 (the source's name)
# Rhodesain [10] = target: T1, Rhodesain; assay: Binding affinity to Trypanosoma brucei rhodesain; outline: as §1
# Cruzipain (Trypanosoma cruzi), sequence (P25779 123-467 limits assumed): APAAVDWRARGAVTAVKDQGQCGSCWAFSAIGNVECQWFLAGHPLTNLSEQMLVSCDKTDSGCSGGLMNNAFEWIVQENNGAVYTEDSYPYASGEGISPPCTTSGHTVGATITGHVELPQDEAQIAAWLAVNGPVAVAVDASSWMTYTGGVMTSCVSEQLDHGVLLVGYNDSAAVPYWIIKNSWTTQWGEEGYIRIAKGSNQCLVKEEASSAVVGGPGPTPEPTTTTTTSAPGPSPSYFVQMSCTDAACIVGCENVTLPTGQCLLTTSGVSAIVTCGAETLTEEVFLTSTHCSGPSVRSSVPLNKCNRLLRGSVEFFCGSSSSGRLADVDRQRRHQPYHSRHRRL
# Cruzipain, sequence (P25779 whole entry): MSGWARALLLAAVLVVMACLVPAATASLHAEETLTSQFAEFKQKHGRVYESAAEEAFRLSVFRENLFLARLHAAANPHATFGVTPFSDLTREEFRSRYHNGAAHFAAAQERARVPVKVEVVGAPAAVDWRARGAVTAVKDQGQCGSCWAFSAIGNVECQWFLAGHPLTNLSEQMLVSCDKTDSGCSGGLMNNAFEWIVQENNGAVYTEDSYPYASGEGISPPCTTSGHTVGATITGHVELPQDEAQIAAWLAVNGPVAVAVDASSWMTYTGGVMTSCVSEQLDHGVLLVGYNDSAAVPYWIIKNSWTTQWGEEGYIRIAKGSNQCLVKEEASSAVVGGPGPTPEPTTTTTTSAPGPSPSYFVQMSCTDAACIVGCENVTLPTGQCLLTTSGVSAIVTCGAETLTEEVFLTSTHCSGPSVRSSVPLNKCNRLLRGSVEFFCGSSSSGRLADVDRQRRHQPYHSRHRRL
# T1 sequence (Q95PM0 whole entry): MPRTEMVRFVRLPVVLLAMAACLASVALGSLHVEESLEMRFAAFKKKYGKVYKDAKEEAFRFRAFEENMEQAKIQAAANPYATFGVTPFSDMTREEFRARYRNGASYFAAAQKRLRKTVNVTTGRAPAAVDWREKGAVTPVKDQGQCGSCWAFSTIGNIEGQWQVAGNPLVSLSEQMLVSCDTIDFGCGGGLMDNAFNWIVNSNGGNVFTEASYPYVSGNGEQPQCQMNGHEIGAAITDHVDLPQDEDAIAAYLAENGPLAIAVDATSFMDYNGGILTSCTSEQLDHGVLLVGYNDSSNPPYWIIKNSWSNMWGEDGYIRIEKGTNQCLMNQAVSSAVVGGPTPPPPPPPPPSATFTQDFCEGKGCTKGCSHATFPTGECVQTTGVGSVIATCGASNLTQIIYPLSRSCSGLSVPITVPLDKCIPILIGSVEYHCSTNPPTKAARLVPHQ
# Rhodesain (Trypanosoma brucei rhodesiense), sequence (Q95PM0 1-450): as the sequence (Q95PM0 whole entry) above
compound,measurement,setting,value
O=C(NNC1=CC(=O)c2ccccc2C1=O)c1ccncc1,inhibition,[1],37%
same,inhibition,[2],37%
O=C1C=C(Br)C(=O)c2ccccc21,inhibition,[1],51%
same,inhibition,[2],50%
Cc1cc(NS(=O)(=O)c2ccc(NC3=CC(=O)c4ccccc4C3=O)cc2)no1,inhibition,[1],6%
same,inhibition,[2],1%
COC1=CC(=O)c2ccccc2C1=O,inhibition,[1],32%
same,inhibition,[2],27%
CC(C)C[C@H](NC(=O)[C@H]1O[C@@H]1C(=O)O)C(=O)NCCCCN=C(N)N [E-64],IC50,Cruzipain,0.02 µM
same,IC50,Rhodesain [3],0.0031 µM
same,inhibition,[4],7%
same,inhibition,[5],95%
same,inhibition,[6],Active
O=C1C=C(O)C(=O)c2ccccc21 [LAWSONE],inhibition,[1],58%
same,inhibition,[2],77%
same,IC50,Rhodesain [3],33 µM
same,inhibition,[7],27%
same,inhibition,[8],Tde
same,IC50,Rhodesain [9],> 100 µM
same,inhibition,[6],Active
CC(C)=CCC1=C(O)c2ccccc2/C(=N/NC(N)=S)C1=O,inhibition,[1],83%
same,IC50,Cruzipain,34 µM
same,inhibition,[2],82%
same,IC50,Rhodesain [3],28 µM
same,inhibition,[7],79%
same,IC50,Rhodesain [9],66 µM
same,inhibition,[6],Active
CC1(C)CCC2=C(O1)C1(CO1)c1ccccc1C2=O (stereo not given),CC50,Vero,> 50 µM
same,LC50,Trypanosoma cruzi,< 3.1 µM
O=C1C(Cl)=C(Cl)C(=O)c2ccccc21,inhibition,[1],49%
same,inhibition,[2],56%
CC(C)C[C@H](NC(=O)[C@H](Cc1ccccc1)NC1=C(C#N)C(=O)c2ccccc2C1=O)C(=O)O,Ki,Rhodesain [10],0.0005 µM
O=C1C=C(O)c2ccccc2/C1=N/NC(=O)c1ccncc1,inhibition,[1],66%
same,inhibition,[2],52%
O=C1C=C(Nc2ccc(S(=O)(=O)Nc3ccccn3)cc2)C(=O)c2ccccc21,inhibition,[1],95%
same,IC50,Cruzipain,6.3 µM
same,inhibition,[2],93%
same,IC50,Rhodesain [3],1.8 µM
same,inhibition,[7],48%
same,inhibition,[8],Tde
same,IC50,Rhodesain [9],30 µM
same,inhibition,[6],Active
CC(C)=CCC1=C(O)c2ccccc2/C(=N/NC(=O)c2ccncc2)C1=O,inhibition,[1],76%
same,IC50,Cruzipain,33 µM
same,inhibition,[2],87%
same,IC50,Rhodesain [3],20 µM
same,inhibition,[7],73%
same,IC50,Rhodesain [9],29 µM
same,inhibition,[6],Active
CC(C)=CCC1=C(O)C(=O)c2ccccc2C1=O [LAPACHOL],inhibition,[1],35%
same,inhibition,[2],70%
same,IC50,Rhodesain [3],58 µM
same,inhibition,[7],18%
same,inhibition,[8],Tde
same,IC50,Rhodesain [9],> 100 µM
same,inhibition,[6],Active
O=C1C=C(Nc2ccccc2)C(=O)c2ccccc21,inhibition,[1],48%
same,inhibition,[2],61%
CC(NC1=CC(=O)c2ccccc2C1=O)c1ccccc1 (stereo not given),inhibition,[1],26%
same,inhibition,[2],23%
